In ChEMBL document CHEMBL2177098, “Synthesis and evaluation of novel ¹⁸F labeled 2-pyridinylbenzoxazole and 2-pyridinylbenzothiazole derivatives as ligands for positron emission tomography (PET) imaging of β-amyloid plaques” (J Med Chem, 2012):
Calls of active or inactive are those of the source. The calls are words filed in the database; no cut-off is given here.

Tests used:
[1] = Displacement of [125I]-IMPY from amyloid beta (1 to 42) fibrils after 2 hrs by gamma-counting analysis
Procedure, shortened: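 Competition binding with aggregated Aβ1-42 fibrils and [125I]IMPY (60000−100000 cpm/100 μL) in 0.05% BSA (1 mL total); inhibitors 10⁻⁴−10^−8.5 M in ethanol. Incubated 37 °C for 2 h, then GF/B vacuum filtration with PBS (0.02 M, pH 7.4) washes and γ counting. Three repeats; IC50 converted to Ki by Cheng−Prusoff.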

Mus musculus [2] = species on record: Mus musculus; experiment: Binding affinity to amyloid beta plaques in transgenic C57BL6 mouse cortex expressing APP Swedish mutant/PSEN1 at 370 KBq/100 ul after 1 hr by thioflavinS-staining method; conditions: tested as the 18F-labelled form
Procedure, shortened: (§1)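 Paraffin brain sections from 12-month-old Tg mice (C57BL6, APPswe/PSEN1) and age-matched controls, deparaffinized through xylene and graded ethanol, then PBS (0.2 M, pH 7.4) 30 min. Incubated with 18F tracer (370 KBq per 100 μL) 1 h at room temperature, washed in 40% EtOH, rinsed in water, then phosphor plate exposure 2 h. The same sections were afterwards stained with 0.125% thioflavin S in 10% EtOH for 3 min and washed in 40% EtOH.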

Mus musculus [3] = species on record: Mus musculus; experiment: Binding affinity to amyloid beta plaques in transgenic C57BL6 mouse hippocampus expressing APP Swedish mutant/PSEN1 at 370 KBq/100 ul after 1 hr by autoradiographic analysis; format: tissue-based; conditions: tested as the 18F-labelled form; procedure, shortened: as §1
Mus musculus [4] = species on record: Mus musculus; experiment: Binding affinity to amyloid beta plaques in transgenic C57BL6 mouse cortex expressing APP Swedish mutant/PSEN1 at 370 KBq/100 ul after 1 hr by autoradiographic analysis; conditions: tested as the 18F-labelled form; procedure, shortened: as §1
Mus musculus [5] = species on record: Mus musculus; experiment: Binding affinity to amyloid beta plaques in transgenic C57BL6 mouse hippocampus expressing APP Swedish mutant/PSEN1 at 370 KBq/100 ul after 1 hr by thioflavinS-staining method; format: tissue-based; conditions: tested as the 18F-labelled form; procedure, shortened: as §1

Row | SMILES | Ki [1] | Activity (Mus musculus [2]) | Activity (Mus musculus [3]) | Activity (Mus musculus [4]) | Activity (Mus musculus [5])
1 | CN(C)c1ccc(-c2nc3cc(OCCOCCF)ccc3o2)cn1 | 7.3 nM |  |  |  | 
2 | CN(C)c1ccc(-c2nc3ccc(OCCOCCOCCF)cc3s2)cn1 | 5.8 nM | Active | Active | Active | Active
3 | CNc1ccc(-c2nc3cc(OCCOCCF)ccc3o2)cn1 | 102 nM |  |  |  | 
